KCNK3 block: human KCNK3 channel inhibition, primary screen; O14649; CHO-KCNK3 thallium flux, FluxOR fluorescence; active compounds read low; B-score at 10 µM; 340,000 tested, 0.84% active; AID 602410;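 active = B-score under library mean minus 4 SD, starting fluorescence ratio at most library mean plus 5 SD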;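 note: more negative B-score means stronger inhibition of thallium flux through KCNK3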
Target sequence (O14649 whole entry, looked up): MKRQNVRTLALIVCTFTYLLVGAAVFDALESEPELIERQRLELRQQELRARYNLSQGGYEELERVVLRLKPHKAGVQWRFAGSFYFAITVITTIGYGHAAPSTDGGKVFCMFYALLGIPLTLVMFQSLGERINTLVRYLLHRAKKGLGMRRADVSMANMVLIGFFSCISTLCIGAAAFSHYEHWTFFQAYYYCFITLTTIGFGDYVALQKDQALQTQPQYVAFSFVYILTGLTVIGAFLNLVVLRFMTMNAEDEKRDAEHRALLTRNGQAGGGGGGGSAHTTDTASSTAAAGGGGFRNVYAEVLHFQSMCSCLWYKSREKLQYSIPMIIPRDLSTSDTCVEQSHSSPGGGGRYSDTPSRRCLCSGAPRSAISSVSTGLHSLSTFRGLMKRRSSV
KCNQ1 act: potentiates or activates the human KCNQ1 potassium channel; AID 2648; 310,000 tested, 0.35% active; B-score at 10 µM; CHO-K1 KCNQ1, thallium flux FluxOR fluorescence; active compounds read high;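 active = fluorescence ratio B-score, a plate-corrected score, at least three library SD, with initial intensity B-score within 5 SD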
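Medium – assay buffer, equal DMSO in all wells · Material – CHO-K1 cell line with stable KCNQ1 potassium channel expression · Signal – kinetic FluxOR thallium fluorescence, 10-s 1-Hz baseline, 110-s post-stimulus read · Compound – single concentration per compound, DMSO matched to controls · Schedule – 37 °C overnight plating, 90-min dark dye load, 20-min compound pretreatment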
KCC2 mod: modulators of human KCC2 chloride dependent transport; Q9H2X9; KCC2 cells, thallium flux FluoZin-2 fluorescence; B-score of Tl+ flux slope (higher = more flux/activation; lower = inhibition) at 10 µM; 190,000 tested, 2.2% active;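 active = thallium flux slope and its plate-corrected score both differing from the plate sample mean at a set confidence after two filtering rounds, in either direction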;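 note: slope of fluorescence scaled to starting intensity during 10 to 20 s after thallium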
hERG rescue: compounds protecting human hERG from proarrhythmic drug block; CHO-hERG, FluxOR thallium flux, dofetilide IC70 present; activation (rescue from dofetilide block), less the hit threshold, % at 10 µM; 310,000 tested, 0.51% active; AID 1511;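 active = activation above the mean of controls blocked by dofetilide plus 5 SD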;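 note: thallium influx through hERG after potassium depolarization seen as dye fluorescence rise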
KCNK9 inh: human KCNK9 channel inhibition | AID 488922 | 310,000 tested, 1.2% active | Q9NPC2 | B-score at 10 µM | HEK293 KCNK9, FluxOR thallium flux fluorescence; active compounds read low;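 active = ratio B-score over 3 SD below the library mean, with starting fluorescence within 5 SD of its mean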;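 note: negative B-score means less thallium flux so channel inhibition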
KCNQ1 block: inhibitors of human KCNQ1 potassium channel; P51787; AID 2642; 310,000 tested, 1.3% active; CHO-K1 KCNQ1, FluxOR thallium flux fluorescence; active compounds read high; B-score at 10 µM;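 active = compounds whose thallium flux B-score, printed positive for inhibition, exceeds three library SD while starting fluorescence stays within three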;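 note: channel opened by potassium depolarization with thallium stimulus after 20 min compound exposure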
KCC2 secondary: KCC2 (human) modulation, secondary assay | shares compounds with KCC2 mod | HEK293-KCC2, thallium flux, FluoZin2 fluorescence; active compounds read high | normalised thallium flux (F/F0 slope) at 10 µM | 3,700 tested, 15% active | AID 1713;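 active = thallium flux slope above the same plate's solvent-only control mean plus 3 SD; inconclusive = the two replicate wells disagree; inactive = no significant difference from solvent-only control wells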
KCC2 bumet counter: thallium flux despite bumetanide block in KCC2 cells, secondary assay 3; HEK293-KCC2 + bumetanide/ouabain, thallium flux FluoZin2; active compounds read high; 3,700 tested, 49% active; normalized thallium flux at 10 µM; shares compounds with KCC2 mod;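 active = thallium entry rate above the same plate's blocked-transporter control wells by more than 3 SD; inconclusive = the two repeat wells disagree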;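 note: raw slope of fluorescence over initial fluorescence between 10 and 20 s after thallium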
KCC2 sec2: KCC2 (human) modulation, second secondary assay | HEK293-KCC2, thallium flux FluoZin2 fluorescence; actives lie on both sides; F/F0 rise rate, 10–20 s post-thallium | 3,700 tested, 23% active | shares compounds with KCC2 mod | normalized thallium flux at 10 µM;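 active = thallium flux slope more than 3 SD above or below the plate's solvent-only control mean, mostly below; inconclusive = the two repeat wells disagreed; inactive = no significant shift from solvent-only controls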
HEK293 Tl flux: counter-screen for KCC2 modulators: effect in parental HEK293 cells; shares compounds with KCC2 mod; thallium flux FluoZin2, ouabain; baseline-ratio fluorescence slope, 10–20 s after thallium; thallium flux rate (normalised fluorescence) at 10 µM; 3,700 tested, 46% active; AID 1716;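 active = thallium flux rate significantly above the same plate's solvent-only control wells, beyond their mean plus 3 SD; inconclusive = the two replicate wells gave conflicting results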
KCC2 ouabain: KCC2 (human) modulation, ouabain retest | shares compounds with KCC2 mod | HEK293-KCC2, thallium flux FluoZin2 fluorescence; bidirectional: low = inhibitor, high = activator | raw Tl+ flux slope (below DMSO = inhibition, above = activation) at 10 µM | 3,700 tested, 48% active;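 active = thallium flux slope beyond 3 SD from same-plate DMSO control mean in most replicates, usually higher, sometimes lower; inconclusive = repeat tests gave conflicting results; inactive = no significant difference from controls in most replicates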;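 note: slope of initial-normalized fluorescence between seconds 10 and 20 after thallium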
HEK293 Tl flux2: acts in parental HEK cells, second KCC2 counter-screen | shares compounds with KCC2 mod | HEK293 parental, thallium flux FluoZin-2 fluorescence slope | thallium flux slope at 10 µM | 3,700 tested, 33% active | AID 1718;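 active = thallium flux slope above the same plate's solvent-control mean plus 3 SD in both duplicate wells; inconclusive = duplicate wells that disagreed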;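 note: run without ouabain in cells lacking the KCC2 cotransporter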
Large screens that a line does not name were inactive (follow-up assays come after a bar, where shown). A selection: hits, their analogues and other compounds. The true share with any hit is near 4.1%.

COc1ccc(OC(C)C(=O)NC2CC(C)(C)NC(C)(C)C2)cc1 (stereo not drawn)	none
Cc1cccc(-n2ncc3c2CCCC3NC(=O)CCc2ccncc2)c1C (stereo not drawn)	none (no result: KCC2 mod)
Cc1ccccc1C(=O)NC(=S)NCc1cccnc1	none
CCOC(=O)C1=NN(C(=O)Nc2cccc(C(F)(F)F)c2)C2C(=O)N(c3cccc(C(F)(F)F)c3)C(=O)C12 (stereo not drawn)	none (no result: KCC2 mod)
COC(=O)c1c(C)oc2ccc(NS(=O)(=O)c3cccs3)cc12	none
CCCCOc1ccc(-n2nc(C)cc2C)nn1	none
CCN(CC)CCn1c(=S)[nH]c2ccc(Cl)cc2c1=O	KCC2 mod 25 | KCC2 secondary inactive | KCC2 bumet counter 0.017 | KCC2 sec2 inactive | HEK293 Tl flux inconclusive | KCC2 ouabain 0.03 | HEK293 Tl flux2 inactive
O=C(Nc1cccc(-c2nnn(CC(=O)N3CCc4ccccc4C3)n2)c1)C1CCC1	none (no result: KCC2 mod) | KCC2 secondary inactive | KCC2 bumet counter inactive | KCC2 sec2 inconclusive | HEK293 Tl flux inconclusive | KCC2 ouabain 0.014 | HEK293 Tl flux2 inactive
Cc1ccc(Cn2nnc3c(=O)[nH]c(C4CCN(S(=O)(=O)c5ccc(C)cc5)CC4)nc32)cc1	none (no result: KCC2 mod) | KCC2 secondary inactive | KCC2 bumet counter inactive | KCC2 sec2 inactive | HEK293 Tl flux inactive | KCC2 ouabain inactive | HEK293 Tl flux2 inactive
O=C(CN(C(=O)c1csnn1)c1cccc2c1CCCC2)NCc1ccc(F)cc1	none (no result: KCC2 mod)
COc1ccccc1NC(=O)C(=O)/C=C(\O)c1ccccc1	KCC2 mod 73 | KCC2 secondary inconclusive | KCC2 bumet counter 0.088 | KCC2 sec2 0.062 | HEK293 Tl flux 0.052 | KCC2 ouabain 0.064 | HEK293 Tl flux2 0.041
O=S(=O)(NCCc1csc(-c2cccnc2)n1)c1cccs1	none
CC(=O)NS(=O)(=O)c1ccc(NC(=O)CCc2ccccc2)cc1	none
COc1ccc(OC)c(/C(O)=C/C(=O)C(=O)Nc2cc(C)cc(C)c2)c1	none
CCCC/C(O)=C1\C(=O)CCCC1=NCCc1c(C)[nH]c2ccc(OC)cc12	none
CCSc1oc(-c2ccco2)nc1S(=O)(=O)c1ccccc1	KCC2 mod 6.52 | KCC2 secondary inactive | KCC2 bumet counter inactive | KCC2 sec2 inactive | HEK293 Tl flux inactive | KCC2 ouabain inactive | HEK293 Tl flux2 inactive
Cc1c(C(=O)NCCSCc2ccc(F)cc2)cnn1-c1ccc(Cl)cc1	KCC2 mod -3.8 | KCC2 secondary inactive | KCC2 bumet counter inactive | KCC2 sec2 inconclusive | HEK293 Tl flux inactive | KCC2 ouabain 0.017 | HEK293 Tl flux2 inactive
